The list is not random: actives were taken first. Their share in the collection is about 2.4%.
Casp6 inh: caspase-6 (human) enzyme inhibition | P55212 | purified caspase-6, Z-VEID-R110 cleavage fluorescence | inhibition, % at 12.5 µM | 350,000 compounds, 0.53% hits | AID 686996;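 active = mean inhibition across replicates at least about 35%, with every replicate also reaching that limit, limit read from the data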;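 also: 0% = median of neutral control wells and 100% = no fluorescence left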
Target sequence (P55212 24-179 limits assumed): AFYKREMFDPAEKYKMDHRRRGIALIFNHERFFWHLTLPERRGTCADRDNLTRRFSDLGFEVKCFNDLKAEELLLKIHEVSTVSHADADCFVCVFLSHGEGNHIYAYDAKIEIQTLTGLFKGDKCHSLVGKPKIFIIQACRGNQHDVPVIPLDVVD
Target sequence (P55212 194-293 limits assumed): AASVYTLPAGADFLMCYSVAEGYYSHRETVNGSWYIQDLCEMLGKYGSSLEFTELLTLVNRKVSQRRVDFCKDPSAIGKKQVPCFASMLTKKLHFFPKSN
ERAP1 HTS inh: inhibitors of human ERAP1 aminopeptidase | Q9NZ08 | recombinant ERAP1, Leu-AMC fluorescence, 60 min | inhibition, % at 10.7 µM | 340,000 compounds, 0.15% hits | AID 652197;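 active = mean replicate inhibition of at least 30%, or all replicates individually reaching that 30% level; inactive = mean below 30% and not every replicate reaching it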;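 also: 0% = neutral control wells and 100% = L-leucinethiol positive control wells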
PGC1a acetyl inh: modulators of PGC1a acetylation; U2OS PGC1a acetylation, AlphaScreen anti-acetyl-lysine; with virally co-expressed GCN5 acetyltransferase; inhibition, % at 15.6 µM; 350,000 compounds, 0.17% hits;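 active = every replicate shows inhibition of at least 40%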;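 also: 0% = neutral control wells and 100% = positive control wells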
ARNT-TACC3 inh: ARNT/TACC3 interaction disruption; AlphaScreen His-ARNT PAS-B/GST-TACC3 binding, luminescence; TACC3 fragment carries E629A point mutation; 390,000 compounds, 0.66% hits; inhibition, % at 9.99 µM; Q9Y6A5;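 active = mean inhibition of replicates at least 50% and at least half of replicates each reaching 50%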;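 also: 0% = complete ARNT plus TACC3 wells and 100% = ARNT alone without TACC3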
S100A4 inh HTS: S100A4-myosin IIA interaction inhibition | 360,000 compounds, 0.14% hits | P26447 | inhibition, % at 10.7 µM | S100A4/TAMRA-MyoIIA peptide fluorescence polarization;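 active = mean inhibition of at least 70% across replicates, with every replicate also reaching that level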
Target sequence (P26447 whole entry, looked up): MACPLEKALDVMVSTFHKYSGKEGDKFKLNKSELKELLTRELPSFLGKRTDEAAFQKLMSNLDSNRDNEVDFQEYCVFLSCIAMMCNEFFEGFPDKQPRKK
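Compound dosing: one dose per compound; test system: human S100A4 monomer with TAMRA-labelled myosin IIA peptide; probe or stimulus: TAMRA-labelled myosin IIA heavy-chain peptide probe, 5 nM; medium: HEPES buffer with Ca2+, pH 7.2; schedule: 5 min incubation before reading; benchmarks: neutral control DMSO, positive control TFP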
Ecoli rRNA inh: selective bacterial rRNA inhibition in E. coli | E. coli WT GFP vs humanized-ribosome RFP mutants, fluorescence, 24 h; active compounds read low; DMSO median 0, no signal -100 | GFP signal change (wild-type ribosome), % (concentration not given with the values) | 350,000 compounds, 1.6% hits;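 active = significant combined selectivity score with lowered wild-type GFP, culture density cut under 30%, mutant RFP and density less affected; inactive = any of these conditions unmet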
ARNT Alpha ctr-1: interferes with AlphaScreen signal, flagging false ARNT-TACC3 hits | His-ARNT PASB-GST AlphaScreen artifact counter-screen, luminescence | 1,200 compounds, 50% hits | shares compounds with ARNT-TACC3 inh | AC50, µM (highest dose often 68 µM), without a hit: at the highest dose activity change, negative = signal decrease;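 active = every separate test run was called active for a drop in luminescence, with AC50 within twice the top valid dose, actives reach about 71 µM in these data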
ARNT Alpha ctr-2: AlphaScreen artifact flagged for ARNT-TACC3 inhibitors | 45 compounds, 70% hits | Dual-tagged His-ARNT PASB-GST AlphaScreen artifact counter-screen | AC50, µM | shares compounds with ARNT-TACC3 inh;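 active = luminescence drop, with half-maximal potency fitted within twice the sample's top valid dose, cut at about 70 µM in these data; inactive = the rest, including signal moving the wrong way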
* hit, by the source's call; i = inactive; · = not tested or not shown; + = active, no number; [ ] = dose if it differs, or a comment.

SMILES	Casp6 inh	ERAP1 HTS inh	PGC1a acetyl inh	ARNT-TACC3 inh	S100A4 inh HTS	Ecoli rRNA inh	ARNT Alpha ctr-1	others
O=S1(=O)N[C@@H](Cc2ccccc2)COc2cccc(N3CCN(Cc4ccccc4F)CC3)c21	0	·	·	·	-4	-26	·
c1ccc(-c2nnc(-c3ccccn3)nc2NCC2CCOCC2)cc1	·	·	·	·	·	·	1.1µM*
COc1ccc(S(=O)(=O)N2CCOC2CNC(=O)C(=O)NCCCn2ccnc2)cc1OC (stereo not drawn)	-35	7	-5	59*	-5	4	-23%
Cc1ccc(C(=O)Nc2nc(-c3ccccn3)cs2)s1	5	-1	16	54*	-1	·	38µM*
Cc1nnc(SCC(=O)Nc2nnc(-c3ccccc3)o2)s1	0	2	·	56*	-7	6	-31%
Cc1nn2c(nc1=O)NNC2(C)C(C)(C)C (stereo not drawn)	-2	-2	-1	64*	-2	4	-3%
CN(Cc1ccccc1)N=Nc1nc[nH]c1C(N)=O	-1	3	-14	·	-5	8	·
CO[C@H]1CN(C)C(=O)c2cc(NS(=O)(=O)CC(F)(F)F)ccc2OC[C@H](C)N(Cc2cccnc2)C[C@@H]1C	-4	0	-4	+	-6	-1	-5%[42 µM]
COc1ccc(-n2cc(-c3ccccc3)c3c(NCCCN4CCOCC4)ncnc32)cc1	2	5	-1	12	-6	-56	·
CC(C)C1Cc2c(sc3ncnc(NN)c23)CO1 (stereo not drawn)	-6	-1	5	61*	-2	10	17µM*
C[C@@H]1CN([C@@H](C)CO)S(=O)(=O)c2ccc(-c3cccc(F)c3)cc2O[C@H]1CN(C)S(=O)(=O)c1ccc(F)cc1	2	1	-21	-2	14	3	·
O=C(C1=C(O)C(=O)N(Cc2ccccc2)C1c1ccncc1)c1ccco1 (stereo not drawn)	·	·	-10	21*	·	·	-3%
Cc1cc(C)cc(NC(=O)C2CCCN2C(=O)Oc2ccccc2)c1 (stereo not drawn)	·	·	-9	2	·	·	·
C[C@@H]1CN([C@@H](C)CO)C(=O)c2cc(NC(=O)C3CC3)ccc2O[C@@H]1CN(C)C(=O)Nc1ccccc1	1	2	·	7	12	1	·
COc1ccc(-c2cnc3c(c2)C(=O)N([C@@H](C)CO)C[C@@H](C)[C@H](CN(C)C(=O)C2CC2)O3)cc1	·	·	·	·	·	-4	·
NC(=O)CSc1nnc(-c2ccc(O)cc2)n1Cc1ccco1	·	·	3	38*	·	·	28µM*
Cc1nc(CC(=O)NNS(=O)(=O)c2ccc3ccccc3c2)cs1	·	·	·	-5	·	·	·
Cc1cccc(S(=O)(=O)N[C@H]2CC[C@@H](CCn3cc(-c4ccccn4)nn3)O[C@@H]2CO)c1	-1	-2	-8	102*	5	-2	44µM*
Cc1ccc2nc(-c3ccccn3)[nH]c2c1	1	-2	3	39*	-9	-12	-15%
Cc1ccccc1C(=O)Nc1nnc(-c2ccco2)o1	-3	-2	3	62*	6	-22	-33%
COc1ccc(S(=O)(=O)N2CCCOC2CNC(=O)C(=O)NCCCn2ccnc2)cc1 (stereo not drawn)	0	-3	-4	·	-1	7	·
CCNC(=O)C(=O)N/N=C/c1cc([N+](=O)[O-])ccc1O	-10	-2	0	61*	-1	·	25µM*
CCCC(=O)NC(c1cccs1)c1cc(Cl)c2cccnc2c1O (stereo not drawn)	-11	-4	19	-2	-5	17	·
Nc1nc(-c2ccccn2)nc(N)c1Cc1ccc(Cl)cc1Cl	0	9	25	57*	-5	-59	26µM*	ARNT Alpha ctr-2=12*
CO[C@H]1CN(C)C(=O)c2ccc(NC(=O)CC(F)(F)F)cc2OC[C@@H](C)N(C(=O)C2CCCCC2)C[C@@H]1C	-1	0	13	·	-2	-1	·
SMILES	Casp6 inh	ERAP1 HTS inh	PGC1a acetyl inh	ARNT-TACC3 inh	S100A4 inh HTS	Ecoli rRNA inh	ARNT Alpha ctr-1	others
Cc1onc(-c2c(Cl)cccc2Cl)c1C(=O)Nc1ccc(N2CCOCC2)cc1	-3	-6	3	+	-1	-6	-20%
O=C(O)COc1ccc(/C=N/NC(=O)c2ccc(-c3csc(Nc4ccc(Cl)cc4)n3)cc2)cc1	20	-6	4	-2	1	3	·
C[C@H](CO)N1C[C@H](C)[C@H](CN(C)S(=O)(=O)c2ccc(Cl)cc2)Oc2ccc(NS(=O)(=O)c3ccccc3)cc2CC1=O	·	·	3	2	·	4	·
O=C(CSc1ccc(-c2ccccn2)nn1)N1CCCC1	1	1	-17	85*	8	10	48µM*	ARNT Alpha ctr-2=23*
O=C(Nc1nc(-c2ccccn2)cs1)c1ccc(S(=O)(=O)N2CCOCC2)cc1	·	·	·	·	·	·	·	ARNT Alpha ctr-2=6.5*
CC(C)C#Cc1cnc2c(c1)C(=O)N([C@@H](C)CO)C[C@@H](C)[C@H](CN(C)C(=O)c1ccccn1)O2	0	0	-1	-3	6	1	·
O=S(=O)(N[C@@H]1CC[C@H](CCn2cc(-c3ccccn3)nn2)O[C@@H]1CO)c1cccc(Cl)c1	-2	-1	1	66*	2	-4	31µM*
COc1ccc(CN(C)C[C@H]2Oc3ccc(NC(=O)Cc4cn(C)c5ccccc45)cc3C(=O)N([C@@H](C)CO)C[C@H]2C)cc1	3	0	1	7	-7	2	·
C[C@H](CO)N1C[C@H](C)[C@H](CN(C)C(=O)Nc2ccc(F)cc2)Oc2ncc(C#Cc3ccccc3)cc2C1=O	·	·	4	·	·	-4	·
CC1CC(C)CN(S(=O)(=O)c2ccc(C(=O)Nc3nnc(C4=COCCO4)o3)cc2)C1 (stereo not drawn)	·	·	·	·	·	·	·	ARNT Alpha ctr-2=>136
CCOc1ccc(Nc2cc3n(c(=O)n2)CCc2cc(OC)c(OC)cc2-3)cc1	8	1	0	43*	-16	-4	-16%
FC(F)(F)c1cc(-c2nn[nH]n2)cc(C(F)(F)F)c1	·	·	·	·	·	·	·	ARNT Alpha ctr-2=i
CC(C)C#Cc1ccc([C@@H]2[C@@H](CO)N3C(=O)CN(C(=O)NC4CCCC4)C[C@H]23)cc1	1	-3	-10	·	6	-1	·
Nc1ccc2c(c1)Cc1cc(Cl)c(Cl)cc1-2	-7	-2	0	-2	4	-6	·
